Experimental findings from ChEMBL document CHEMBL4354866, “TREK Channel Family Activator with a Well-Defined Structure-Activation Relationship for Pain and Neurogenic Inflammation” (J Med Chem, 2020) are described below.

In test [1] the target is T1, Potassium channel subfamily K member 2 (Homo sapiens) (UniProt O95069).
T1 sequence (whole entry): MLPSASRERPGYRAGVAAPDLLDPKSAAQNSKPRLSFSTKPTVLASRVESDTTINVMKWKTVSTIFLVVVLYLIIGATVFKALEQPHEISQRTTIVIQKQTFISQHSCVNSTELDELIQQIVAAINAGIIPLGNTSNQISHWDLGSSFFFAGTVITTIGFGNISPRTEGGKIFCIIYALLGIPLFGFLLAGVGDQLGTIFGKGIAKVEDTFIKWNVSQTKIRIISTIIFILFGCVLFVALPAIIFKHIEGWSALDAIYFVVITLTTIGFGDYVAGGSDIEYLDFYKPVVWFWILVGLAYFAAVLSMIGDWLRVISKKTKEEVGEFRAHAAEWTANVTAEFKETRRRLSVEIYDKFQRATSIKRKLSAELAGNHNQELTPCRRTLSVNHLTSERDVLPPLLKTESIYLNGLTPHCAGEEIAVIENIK
Kind of test: (§1) Activation of recombinant human TREK1 expressed in HEK293T cells assessed as increase in K+ current amplitude by whole cell voltage clamp electrophysiological analysis. The class given is cell-based. The gist of the method:
(§2)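 Transiently transfected HEK-293T cells, whole-cell voltage clamp. Held at -60 mV, 500-ms ramp -120 to +60 mV. Pipette (mM) 140 KCl, 5 EGTA, 10 HEPES, pH 7.4; external 145 NaCl, 4 KCl, pH 7.3. Compound diluted from 10 mM DMSO stock and applied extracellularly. Current increase over control fitted to concentration–response curves for EC50.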

The target in test [2] is T2, Potassium channel subfamily K member 2 (Homo sapiens, UniProt O95069).
T2 sequence (O95069 whole entry): T1 sequence (whole entry)
Described as §1. The class given is cell-based. The gist of the method: as §2

Test [3] concerns the target T3, Potassium channel subfamily K member 4 (Homo sapiens, UniProt Q9NYG8).
T3 sequence (Q9NYG8 whole entry): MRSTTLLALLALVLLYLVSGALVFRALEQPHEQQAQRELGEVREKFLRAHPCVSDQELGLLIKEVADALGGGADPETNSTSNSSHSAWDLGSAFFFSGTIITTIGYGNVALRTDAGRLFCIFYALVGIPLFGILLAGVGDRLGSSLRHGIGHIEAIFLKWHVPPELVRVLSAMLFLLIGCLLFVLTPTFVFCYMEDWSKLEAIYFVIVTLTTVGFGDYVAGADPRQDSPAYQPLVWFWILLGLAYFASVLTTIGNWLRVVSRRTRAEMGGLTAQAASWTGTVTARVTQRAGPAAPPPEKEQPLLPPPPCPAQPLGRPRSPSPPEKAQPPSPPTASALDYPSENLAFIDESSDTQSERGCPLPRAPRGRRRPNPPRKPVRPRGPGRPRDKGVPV
In words: Activation of recombinant human TRAAK expressed in HEK293T cells assessed as increase in K+ current amplitude by whole cell voltage clamp electrophysiological analysis. The class given is cell-based. The gist of the method:
as §2

Test [4] deals with Potassium channel subfamily K member 3 (Homo sapiens) (UniProt O14649). Kind of test: Activation of recombinant human TASK1 expressed in HEK293T cells assessed as increase in K+ current amplitude at 10 uM by whole cell voltage clamp electrophysiological analysis. Type of test: cell-based. The gist of the method: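 HEK-293T cells transiently transfected with the human K2P channel. Whole-cell clamp at -60 mV, 500-ms ramp -120 to +60 mV. Pipette 140 KCl (pH 7.4), external 145 NaCl/4 KCl (pH 7.3). Compound 10 μM, diluted from 10 mM DMSO stock into external solution.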
Chain of Potassium channel subfamily K member 3 (Homo sapiens) (O14649 whole entry, looked up): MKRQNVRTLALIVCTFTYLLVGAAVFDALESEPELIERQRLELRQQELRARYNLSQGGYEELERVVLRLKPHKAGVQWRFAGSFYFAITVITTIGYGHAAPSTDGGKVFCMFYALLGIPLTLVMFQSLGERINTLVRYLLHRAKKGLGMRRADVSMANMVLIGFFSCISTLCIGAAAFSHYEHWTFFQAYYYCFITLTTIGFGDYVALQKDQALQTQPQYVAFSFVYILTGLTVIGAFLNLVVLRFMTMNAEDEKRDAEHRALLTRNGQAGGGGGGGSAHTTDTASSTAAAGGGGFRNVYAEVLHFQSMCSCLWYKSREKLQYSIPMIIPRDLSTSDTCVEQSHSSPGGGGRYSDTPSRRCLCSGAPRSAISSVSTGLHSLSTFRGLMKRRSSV

Test [5] has as its system T4, Potassium channel subfamily K member 2 (Homo sapiens), O95069 [F160A].
T4 sequence (whole entry): T1 sequence (whole entry) with F160A
Kind of test: Activation of recombinant human TREK1 F160A mutant expressed in HEK293T cells assessed as increase in K+ current amplitude by whole cell voltage clamp electrophysiological analysis. Type of test: cell-based. The method in brief:
as §2

Test [6] concerns the target Potassium channel subfamily K member 2 (Homo sapiens, UniProt O95069, T156A). Kind of test: Activation of recombinant human TREK1 T156A mutant expressed in HEK293T cells assessed as increase in K+ current amplitude by whole cell voltage clamp electrophysiological analysis. The class given is cell-based. The gist of the method:
as §2

Test [7] concerns the target Potassium channel subfamily K member 2 (Homo sapiens, UniProt O95069, W290A). Kind of test: Activation of recombinant human TREK1 W290A mutant expressed in HEK293T cells assessed as increase in K+ current amplitude by whole cell voltage clamp electrophysiological analysis. Type of test: cell-based. The gist of the method:
as §2

For test [8], the target named is T5, Potassium channel subfamily K member 2 (Rattus norvegicus) (UniProt Q920B6).
T5 sequence (whole entry): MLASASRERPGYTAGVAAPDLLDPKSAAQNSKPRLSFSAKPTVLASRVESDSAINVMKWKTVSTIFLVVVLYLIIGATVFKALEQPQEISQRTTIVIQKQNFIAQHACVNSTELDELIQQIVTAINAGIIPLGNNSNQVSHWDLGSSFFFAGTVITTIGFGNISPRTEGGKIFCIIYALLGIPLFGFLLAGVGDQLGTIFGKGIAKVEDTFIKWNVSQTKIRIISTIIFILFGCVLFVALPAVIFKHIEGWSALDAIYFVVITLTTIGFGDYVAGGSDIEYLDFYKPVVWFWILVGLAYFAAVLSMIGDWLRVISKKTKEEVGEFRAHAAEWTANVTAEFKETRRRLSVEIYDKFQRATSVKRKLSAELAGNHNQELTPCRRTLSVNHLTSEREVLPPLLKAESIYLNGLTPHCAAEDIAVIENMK
In words: Activation of TREK in depolarized Sprague-Dawley rat DRG neurons assessed as increase in K+ current amplitude at 10 uM by whole cell voltage clamp electrophysiological analysis relative to control.

Test [9] concerns Mus musculus. In words: Analgesic activity in mouse assessed as increase in tail flick latency time at 5 mg/kg, ip at 5 to 52 degC by tail immersion test. The class given is functional, organism-based. The method in brief: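 Male BALB/c or C57BL/6 mice, 6–8 weeks, acclimated in a holder 15 min/day for 3 days. Distal 3 cm of tail immersed at 5, 20, 40, 46 or 52 °C; flick latency recorded, cut-off 15 s. Compound i.p. in 5% DMSO/5% Tween 80/90% saline (1.25–10 mg/kg at 52 °C; 5 mg/kg across temperatures).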
In general terms: Thermal pain tests record how soon the animal reacts.

The subject of test [10] is Mus musculus. In words: Analgesic activity in CFA-induced mouse model of chronic inflammatory pain assessed as reduction in mechanical allodynia at 5 mg/kg, ip measured up to 90 mins by von frey test. The class given is functional, organism-based. The method in brief:
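CFA (20 μl s.c.) injected into the left hindpaw of mice; compound given i.p. in DMSO/Tween 80/saline vehicle. Mice acclimated 3 days on a wire-mesh floor; mechanical threshold measured with von Frey filaments applied in ascending order.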

Positions count from the first letter of the chain named. Activity calls are given as the source filed them.

Chain of Potassium channel subfamily K member 2 (Homo sapiens, UniProt O95069, W290A) (O95069 whole entry W290A): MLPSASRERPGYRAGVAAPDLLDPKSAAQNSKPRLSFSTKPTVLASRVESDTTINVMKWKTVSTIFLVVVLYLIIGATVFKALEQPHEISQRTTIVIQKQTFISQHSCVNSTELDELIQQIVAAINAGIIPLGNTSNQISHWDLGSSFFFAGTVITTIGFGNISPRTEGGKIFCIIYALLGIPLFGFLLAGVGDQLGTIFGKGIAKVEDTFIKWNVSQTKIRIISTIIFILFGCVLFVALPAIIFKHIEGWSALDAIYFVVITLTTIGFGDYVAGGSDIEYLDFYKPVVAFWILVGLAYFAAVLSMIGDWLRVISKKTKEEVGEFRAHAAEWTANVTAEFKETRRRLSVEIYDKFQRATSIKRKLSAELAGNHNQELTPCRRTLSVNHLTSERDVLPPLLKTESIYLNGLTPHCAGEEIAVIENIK
Chain of Potassium channel subfamily K member 2 (Homo sapiens, UniProt O95069, T156A) (O95069 whole entry T156A): as the sequence (O95069 whole entry W290A) above, with T156A, A290W counted along it

As usually defined, the EC50 is the midpoint of the concentration-response curve. Turning to `Cc1ccc2nc(-c3ccc(NC(=O)[C@@H]4CC[C@H](C(=O)O)C4)cc3)sc2c1`, the Activity result in test [1] is “Dose-dependent effect”; in test [8], 24%. Moreover, the concentration for a half-maximal effect (EC50) in test [2] stood at 12.8 µM; in test [3], 15.3 µM; in test [6], 7.57 µM; in test [7], 3.91 µM. Moreover, the result in test [4], in test [9] and in [10] was Active. The result in test [5] was inactive.
